Source: ChEMBL document CHEMBL1138199, “Identification of compounds with anti-West Nile Virus activity” (J Med Chem, 2006)

Assays:
West Nile virus [1] = assay: Inhibition of West Nile viral Rluc-Neo-Rep in BHK21 cell line; type: functional, organism-based; details: BHK-21
Method in brief: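 BHK-21 cell line stably carrying Rluc-Neo-Rep replicon; inhibition read as suppression of Renilla luciferase signal. Initial screen at 30 µM, 1% DMSO final; EC50 (µM) then determined.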

BHK-21 [2] = assay: Cytotoxicity against BHK21 cell line by MTT assay; type: functional; details: Mesocricetus auratus
Method in brief: (§1)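 MTT cytotoxicity assay run in BHK-21 and Vero cells on compounds giving >50% Rluc inhibition in the primary screens; CC50 reported in µM.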

[3] = Therapeutic index (CC50/EC50) in BHK21 cells; type: cell-based, BHK-21; details: hamster, read-out: Ratio CC50/EC50
Method in brief: (§2)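 TI computed as CC50/EC50, using MTT CC50 and replicon EC50 in BHK-21 cells, or MTT CC50 and Rluc-FL-WNV EC50 in Vero cells.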

West Nile virus [4] = assay: Inhibition of Rluc-FL-WNV replicon in Vero cells; type: functional, organism-based
Method in brief: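 Vero cells infected with full-length WNV carrying Renilla luciferase reporter (Rluc-FL-WNV), covering entry, replication and assembly; inhibition read as suppression of luciferase signal. Compounds first screened at 30 µM in 1% DMSO final, then EC50 (µM) determined.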

Vero [5] = assay: Cytotoxicity against Vero cells by MTT assay; type: functional; details: Chlorocebus sabaeus; method in brief: as §1
[6] = Therapeutic index (CC50/EC50) in Vero cells; type: cell-based; details: monkey, read-out: Ratio CC50/EC50; method in brief: as §2
BHK-21 [7] = assay: Inhibition of West Nile virus VLP replicon in BHK21 cell line; type: functional, cell-based; details: Mesocricetus auratus
Method in brief: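 Naive BHK-21 cells infected with virus-like particles, made by expressing WNV structural proteins in cells carrying the Rluc-Neo-Rep replicon, which package replicon RNA. This captures entry and replication but not assembly. Inhibition is read as suppression of Renilla luciferase signal. Compounds were given in 1% DMSO final, and EC50 is in µM.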

Vero [8] = assay: Inhibition of West Nile viral Rluc-Neo-Rep in Vero cells; type: functional, cell-based; details: Chlorocebus sabaeus
Method in brief: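 Vero cells containing the Rluc-Neo-Rep replicon, used to check cell-line dependence; inhibition measured as suppression of Renilla luciferase signal, EC50 in µM.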

Structure (SMILES)	EC50 (West Nile virus [1])	CC50 (BHK-21 [2])	selectivity ratio [3]	EC50 (West Nile virus [4])	CC50 (Vero [5])	selectivity ratio [6]	EC50 (BHK-21 [7])	EC50 (Vero [8])
CC(C)(C)C(=O)N1N=C(c2cccs2)CC1c1ccc(Cl)cc1 (configuration not stated)	60 µM	90 µM	1.5					
CN1CCN(C(=O)c2ccc3c(NCCc4c[nH]c5ccccc45)c4ccccc4nc3c2)CC1	13.7 µM	150 µM	11	> 30 µM	45 µM	< 1.5	10 µM	
CCN(CC)C(=O)c1ccc2nc3ccccc3c(NC3CCN(Cc4ccccc4)CC3)c2c1	22 µM	120 µM	5.4	20 µM	50 µM	2.5	22 µM	
CC(C)(C)C(=O)N1N=C(C(C)(C)C)CC1c1ccc(Cl)cc1 (configuration not stated)	27 µM	60 µM	2.2					
CCN(CC)C(=O)c1cccc2c(NCCc3c[nH]c4ccccc34)c3ccccc3nc12	9.2 µM	150 µM	16	20 µM	50 µM	2.5	9 µM	
CN1CCN(C(=O)c2ccc3nc4ccccc4c(NC4CCN(Cc5ccccc5)CC4)c3c2)CC1	28 µM	100 µM	3.6	25 µM	80 µM	3.2	25 µM	
COc1ccc(C2CC(c3cccs3)=NN2C(=O)c2ccccc2)cc1 (configuration not stated)	63 µM	> 300 µM	> 4.8	> 30 µM				
CN1CCN(C(=O)c2ccc3nc4ccccc4c(NCCc4c[nH]c5ccccc45)c3c2)CC1	28 µM	170 µM	6.1	25 µM	65 µM	2.6	27 µM	
O=C(c1ccccc1)N1N=C(c2ccc(Br)s2)CC1c1ccc(Cl)cc1 (configuration not stated)	17 µM	> 300 µM	> 18					
O=C(c1cccc2c(NC3CCN(Cc4ccccc4)CC3)c3ccccc3nc12)N1CCOCC1	20 µM	300 µM	15	> 30 µM	90 µM	< 3	20 µM	
CN1CCN(C(=O)c2ccc3c(NC4CCN(Cc5ccccc5)CC4)c4ccccc4nc3c2)CC1	15.5 µM	150 µM	9.7	30 µM	80 µM	2.7	8 µM	
O=C(c1ccc([N+](=O)[O-])cc1)N1N=C(c2cccs2)CC1c1ccc(Cl)cc1 (configuration not stated)	225 µM	> 300 µM	> 1.3					
CN1CCN(C(=O)c2cccc3c(NC4CCN(Cc5ccccc5)CC4)c4ccccc4nc23)CC1	15 µM	300 µM	20	22 µM	80 µM	3.6	20 µM	
O=C(c1ccccc1)N1N=C(c2cccs2)CC1c1ccc(F)cc1 (configuration not stated)	59 µM	100 µM	1.7					
COc1ccc(C2CC(c3cccs3)=NN2C(=O)Cc2ccc(Cl)cc2)cc1 (configuration not stated)	30 µM	> 300 µM	> 10					
CN1CCN(C(=O)c2ccc3nc4ccccc4c(Oc4ccccc4)c3c2)CC1	21 µM	100 µM	4.7	20 µM	80 µM	4	20 µM	
O=C(Cc1ccccc1)N1N=C(c2cccs2)CC1c1ccc(Cl)cc1 (configuration not stated)	20 µM	65 µM	3.3					
O=C(c1cccc2c(NCCc3c[nH]c4ccccc34)c3ccccc3nc12)N1CCOCC1	20 µM	250 µM	13	> 30 µM	60 µM	< 2	23 µM	
CN1CCN(Cc2ccc3c(c2)Oc2ccccc2C3)CC1	> 30 µM	200 µM	< 6.7	> 30 µM	90 µM	< 3	28 µM	
O=C(c1ccccc1)N1N=C(c2cccs2)CC1c1ccc(Br)cc1 (configuration not stated)	25 µM	> 300 µM	> 12	> 30 µM				

Structure (SMILES)	EC50 (West Nile virus [1])	CC50 (BHK-21 [2])	selectivity ratio [3]	EC50 (West Nile virus [4])	CC50 (Vero [5])	selectivity ratio [6]	EC50 (BHK-21 [7])	EC50 (Vero [8])
CN1CCN(Cc2ccc3c(c2)Oc2ccccc2C3O)CC1 (configuration not stated)	13.5 µM	325 µM	24	10 µM	50 µM	5	4 µM	
CN1CCN(C(=O)c2cccc3c(NCCc4c[nH]c5ccccc45)c4ccccc4nc23)CC1	10.5 µM	150 µM	14	18 µM	50 µM	2.8	17 µM	
O=C(Cc1ccc(Cl)cc1)N1N=C(c2cccs2)CC1c1ccc(Br)cc1 (configuration not stated)	19 µM	> 300 µM	> 16					
CCN(CC)C(=O)c1cccc2c(NC3CCN(Cc4ccccc4)CC3)c3ccccc3nc12	8 µM	350 µM	44	22 µM	75 µM	3.4	20 µM	
CCN(CC)C(=O)c1ccc2c(NC3CCN(Cc4ccccc4)CC3)c3ccccc3nc2c1	12.5 µM	150 µM	12	20 µM	55 µM	2.7	6 µM	
CCN(CC)C(=O)c1ccc2c(NCCc3c[nH]c4ccccc34)c3ccccc3nc2c1	7 µM	125 µM	18	25 µM	45 µM	1.8	7 µM	
CN1CCN(C(=O)c2cccc3c(Oc4ccccc4)c4ccccc4nc23)CC1	20 µM	150 µM	7.5	20 µM	50 µM	2.5	20 µM	
CN1CCN(c2cc(-c3ccc(C(C)(C)C)cc3)c3ccccc3n2)CC1	17 µM	110 µM	6.5	30 µM	25 µM	0.8	20 µM	
O=C(c1ccccc1)N1N=C(c2cccs2)CC1c1ccc([N+](=O)[O-])cc1 (configuration not stated)	200 µM	> 300 µM	> 1.5					
CC(C)(C)C1=NN(C(=O)c2ccccc2)C(c2ccc(Cl)cc2)C1 (configuration not stated)	57 µM	65 µM	1.1					
CCN(CC)C(=O)c1ccc2nc3ccccc3c(NCCc3c[nH]c4ccccc34)c2c1	25 µM	110 µM	4.4	15 µM	75 µM	5	20 µM	
NC(=O)c1ncn([C@@H]2O[C@H](CO)[C@@H](O)[C@H]2O)n1 [RIBAVIRIN]	18 µM			30 µM			1.1 µM	119 µM
O=C(Cc1ccc(Cl)cc1)N1N=C(c2ccco2)CC1c1ccc(Br)cc1 (configuration not stated)	20 µM	> 300 µM	> 15					
CN1CCN(C(=O)c2ccc3c(Oc4ccccc4)c4ccccc4nc3c2)CC1	28 µM	100 µM	3.6	28 µM	40 µM	1.4	18 µM	
CN1CCN(c2cc(-c3ccc(C(C)(C)C)cc3)nc3ccccc23)CC1	14.5 µM	50 µM	3.4	15 µM	20 µM	1.3	8 µM	
O=C(c1ccccc1)N1N=C(c2cccs2)CC1c1ccc(Cl)cc1 (configuration not stated)	17 µM	> 300 µM	> 18	23 µM	> 300 µM	> 13	15 µM	15 µM
O=C(c1cccc2c(Oc3ccccc3)c3ccccc3nc12)N1CCOCC1	> 30 µM	155 µM	< 5.1	22 µM	45 µM	2	> 30 µM	
O=C(c1ccccc1)N1N=C(c2ccccc2)CC1c1ccc(Cl)cc1 (configuration not stated)	20 µM	250 µM	12.5					
COc1c(C)c2c(c(O)c1C/C=C(\C)CCC(=O)O)C(=O)OC2 [MYCOPHENOLIC ACID]	1.4 µM			0.04 µM			0.04 µM	0.08 µM
O=C(Cc1ccc(Cl)cc1)N1N=C(c2cccs2)CC1c1ccc(Cl)cc1 (configuration not stated)	19 µM	> 300 µM	> 16					
